From ChEMBL document CHEMBL1157555, “Synthesis and pharmacological evaluation of novel 1,3,8- and 1,3,7,8-substituted xanthines as adenosine receptor antagonists” (Bioorg Med Chem, 2010) come the findings set out here.

For assay [1], the target named is T1, Adenosine receptor A2a (Homo sapiens, UniProt P29274). As to the kind of experiment: Displacement of [3H]ZM241385 from human recombinant adenosine A2A receptor expressed in human HeLa cells at 1 uM by microplate beta scintillation counter. Format: cell-based. The gist of the method:
(§1)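 Competition used HeLa cell membranes expressing human A2A with [3H]ZM241385. Non-specific binding was set with NECA. Incubation was 30 min at 25 °C, then filtration and beta scintillation counting. IC50 from non-linear regression was converted to Ki (Cheng–Prusoff). Weak or poorly soluble compounds were reported as % inhibition of specific binding at a single concentration. Three experiments, each in duplicate.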

The target of assay [2] is T2, Adenosine receptor A2b (Homo sapiens) (UniProt P29275).
T2 sequence (whole entry): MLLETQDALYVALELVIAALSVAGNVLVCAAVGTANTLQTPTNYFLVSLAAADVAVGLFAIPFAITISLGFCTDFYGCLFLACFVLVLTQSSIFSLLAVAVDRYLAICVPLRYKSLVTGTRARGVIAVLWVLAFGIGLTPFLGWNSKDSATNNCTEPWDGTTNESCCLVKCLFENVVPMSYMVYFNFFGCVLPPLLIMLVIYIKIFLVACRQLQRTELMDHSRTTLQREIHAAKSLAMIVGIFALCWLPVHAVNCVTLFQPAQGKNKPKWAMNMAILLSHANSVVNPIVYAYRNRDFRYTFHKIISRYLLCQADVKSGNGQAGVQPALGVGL
The assay is described as follows: Displacement of [3H]DPCPX from human recombinant adenosine A2B receptor expressed in HEK293 cells at 1 uM by microplate beta scintillation counter. Format: cell-based. The gist of the method: (§2)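 Membranes from HEK-293 cells expressing human A2B were labelled with 35 nM [3H]DPCPX. Incubation ran 30 min at 25 °C, followed by filtration and beta scintillation counting. IC50 was fitted by non-linear regression and converted to Ki by Cheng–Prusoff. Weak or poorly soluble compounds were given as % inhibition of specific binding at a single concentration. n = 3, each in duplicate.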

Assay [3] has as its target T3, Adenosine receptor A1 (Homo sapiens) (UniProt P30542).
T3 sequence (whole entry): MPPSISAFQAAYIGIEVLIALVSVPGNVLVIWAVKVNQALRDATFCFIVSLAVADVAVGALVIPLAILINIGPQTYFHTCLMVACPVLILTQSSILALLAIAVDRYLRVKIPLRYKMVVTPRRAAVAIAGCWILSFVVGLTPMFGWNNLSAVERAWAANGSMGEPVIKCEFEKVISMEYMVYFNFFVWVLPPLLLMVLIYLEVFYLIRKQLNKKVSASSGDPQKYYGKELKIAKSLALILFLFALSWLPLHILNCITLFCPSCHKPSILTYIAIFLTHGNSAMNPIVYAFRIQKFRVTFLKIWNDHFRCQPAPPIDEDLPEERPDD
As to the kind of experiment: Displacement of [3H]DPCPX from human recombinant adenosine A1 receptor expressed in CHO cells at 1 uM by microplate beta scintillation counter. Format: cell-based. The gist of the method: (§3)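 Membranes from CHO cells expressing human A1 were labelled with 2 nM [3H]DPCPX. Non-specific binding was defined with (R)-PIA. Incubation ran 60 min at 25 °C, then samples were filtered and counted by beta scintillation. IC50 came from non-linear regression, and Ki from Cheng–Prusoff. Weak or poorly soluble compounds were reported as % inhibition of specific binding at a single concentration. Mean of 3 experiments, each in duplicate.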
For orientation: Loss of bound radioactivity is the signal in a displacement assay; it reports binding, not function.

In assay [4] the target is T4, Adenosine receptor A3 (Homo sapiens) (UniProt P0DMS8).
T4 sequence (whole entry): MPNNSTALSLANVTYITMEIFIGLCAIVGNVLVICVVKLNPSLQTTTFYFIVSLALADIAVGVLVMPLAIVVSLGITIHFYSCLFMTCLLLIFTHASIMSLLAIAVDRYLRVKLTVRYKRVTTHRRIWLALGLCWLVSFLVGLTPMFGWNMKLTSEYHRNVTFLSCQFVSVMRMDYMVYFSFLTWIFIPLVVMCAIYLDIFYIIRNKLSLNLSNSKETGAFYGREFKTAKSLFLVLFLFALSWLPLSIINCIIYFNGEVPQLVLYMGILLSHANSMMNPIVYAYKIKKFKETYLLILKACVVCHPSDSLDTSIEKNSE
The assay is described as follows: Displacement of [3H]NECA from human recombinant adenosine A3 receptor expressed in human HeLa cells at 1 uM by microplate beta scintillation counter. The class given is cell-based. The gist of the method:
(§4)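 HeLa-A3 cell membranes were labelled with 30 nM [3H]NECA. Non-specific binding was defined with (R)-PIA. After 180 min at 25 °C, samples were filtered and counted by beta scintillation. Ki was calculated by Cheng–Prusoff from IC50 obtained by non-linear regression. Weak or poorly soluble compounds were reported as % inhibition of specific binding at a single concentration. Mean of 3 experiments in duplicate.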

The target of assay [5] is T5, Adenosine receptor A1 (Homo sapiens, UniProt P30542).
T5 sequence (P30542 whole entry): T3 sequence (whole entry)
As to the kind of experiment: Displacement of [3H]DPCPX from human recombinant adenosine A1 receptor expressed in CHO cells by microplate beta scintillation counter. The class given is cell-based. The gist of the method:
as §3

In assay [6] the target is T6, Adenosine receptor A3 (Homo sapiens, UniProt P0DMS8).
T6 sequence (P0DMS8 whole entry): T4 sequence (whole entry)
As to the kind of experiment: Displacement of [3H]NECA from human recombinant adenosine A3 receptor expressed in human HeLa cells by microplate beta scintillation counter. Format: cell-based. The gist of the method:
as §4

Assay [7] deals with T7, Adenosine receptor A2b (Homo sapiens, UniProt P29275).
T7 sequence (P29275 whole entry): T2 sequence (whole entry)
The assay is described as follows: Displacement of [3H]DPCPX from human recombinant adenosine A2B receptor expressed in HEK293 cells by microplate beta scintillation counter. The class given is cell-based. The gist of the method: as §2

Assay [8] deals with T1, Adenosine receptor A2a. The assay is described as follows: Displacement of [3H]ZM241385 from human recombinant adenosine A2A receptor expressed in human HeLa cells by microplate beta scintillation counter. The class given is cell-based. The gist of the method:
as §1

The species entered for assay [9] is Homo sapiens. The assay is described as follows: Selectivity ratio of Ki for human adenosine A2A receptor to Ki for human adenosine A2B receptor. The gist of the method: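 Ratios of Ki values at each human subtype to Ki at human A2B (HEK-293 membranes, [3H]DPCPX). Each Ki was derived by Cheng–Prusoff from IC50 of radioligand competition binding in membranes of transfected cells. Results are the mean of 3 experiments, each in duplicate.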

T1 sequence (P29274 whole entry): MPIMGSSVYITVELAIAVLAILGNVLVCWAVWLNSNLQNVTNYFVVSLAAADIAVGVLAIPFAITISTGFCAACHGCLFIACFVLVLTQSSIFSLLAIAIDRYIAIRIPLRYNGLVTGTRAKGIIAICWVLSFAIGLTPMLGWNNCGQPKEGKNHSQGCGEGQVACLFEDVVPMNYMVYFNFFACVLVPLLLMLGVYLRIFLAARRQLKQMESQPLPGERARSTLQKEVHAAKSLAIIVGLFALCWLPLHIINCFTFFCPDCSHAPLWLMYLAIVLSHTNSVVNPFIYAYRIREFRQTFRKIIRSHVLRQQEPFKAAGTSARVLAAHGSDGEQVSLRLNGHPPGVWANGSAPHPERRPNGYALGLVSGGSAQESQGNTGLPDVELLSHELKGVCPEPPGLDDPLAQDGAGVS

As to `CCn1c(=O)c2[nH]c(Cc3ccccc3)nc2n(CCS(=O)(=O)CC)c1=O`, the Activity in [1] came out at 1%; in [2], 55%; in assay [3], 6%; in [4], 6%.
Turning to `CCn1c(=O)c2[nH]c(Cc3cccs3)nc2n(Cc2ccccc2)c1=O`, the Activity in assay [1] was found to be 6%; in assay [2], 52%; in assay [3], 22%; in [4], 39%.
In the same order, the values of `CCCn1c(=O)c2c(nc(-c3ccccc3)n2C)n(CCSCC)c1=O` are 2%, 26%, 17% and 1%.
Take `CCCn1c(=O)c2[nH]c(Cc3ccccc3)nc2n(CCS(=O)(=O)CC)c1=O`: the Activity in [1] was 13%; in assay [2], 2%; in assay [3], 15%; in [4], 15%.
A word on the Ki: it is a measure of affinity in units of concentration, obtained from inhibition or displacement. `CCCn1c(=O)c2[nH]c(-c3ccccc3)nc2n(CC2CCCO2)c1=O` (stereo not drawn): the Ki is 224 nM in [5] and 135 nM in [6]. In addition, the Activity is 37% in assay [1] and 64% in assay [2].
As for `CCn1c(=O)c2[nH]c(-c3ccccc3)nc2n(CCS(=O)(=O)CC)c1=O`, the Activity in assay [1] was 0%; in assay [2] it was 18%; in [3], 35%; in [4], 35%.
For the compound `CCCn1c(=O)c2[nH]c(-c3ccccc3)nc2n(CCS(=O)(=O)CC)c1=O`, the Ki in assay [5] and in assay [6] was 93.3 nM in each case. Moreover, the Activity in [1] was 3%; in [2] it was 39%.
In the case of `CCn1c(=O)c2c(nc(Cc3c(F)cccc3F)n2C)n(Cc2ccccc2)c1=O`, the Activity in assay [1] was 28%; in assay [2], 48%; in assay [3] it was 21%; in assay [4], 4%.
In the case of `CCn1c(=O)c2c(nc(Cc3ccco3)n2C)n(Cc2ccccc2)c1=O`, the Ki was 282 nM in [7] and 1740 nM in assay [8]. In addition, the results for the Activity in assay [3] and in [4] were 29% and 14%, respectively. The Ratio Ki in assay [9] came out at 6.2.
`CCn1c(=O)c2[nH]c(Cc3ccccc3)nc2n(CC[S+]([O-])CC)c1=O` (stereo not drawn): the Activity in assay [1] worked out at 0%; in assay [2] it was 0%; in assay [3], 5%; in assay [4] it was 3%.
Turning to `CCCn1c(=O)c2[nH]c(Cc3ccccc3)nc2n(CC[S+]([O-])CC)c1=O` (stereo not drawn), the Activity in [1] worked out at 7%; in assay [2] it was 1%; in assay [3], 10%; in assay [4], 18%.
In the case of `Cn1c(=O)c2[nH]c(Cc3cccs3)nc2n(CC2CCCCC2)c1=O`, the Activity in assay [1] amounted to 11%; in [2], 2%; in assay [3], 42%; in [4], 2%.
Turning to `CCCn1c(=O)c2[nH]c(-c3ccccc3)nc2n(CCOCC)c1=O`, the Activity was 6% in assay [1], 24% in assay [2], 39% in assay [3] and 47% in assay [4].
In the same order, the values of `CCCn1c(=O)c2[nH]c(Cc3ccccc3)nc2n(CC2CCCO2)c1=O` (stereo not drawn) are 24%, 32%, 2% and 10%.
In the same order, the values of `O=c1c2[nH]c(-c3cccs3)nc2n(CC2CCCCC2)c(=O)n1CC1CCCCC1` are 14%, 10%, 2% and 2%.
Regarding `CCOCCn1c(=O)n(CC)c(=O)c2[nH]c(-c3ccc(-c4ccccc4)cc3)nc21`, the Activity in assay [1] was 28%; in assay [2], 46%; in assay [3], 19%; in assay [4] it was 17%.
In the same order, the values of `CCSCCn1c(=O)n(CC)c(=O)c2[nH]c(Cc3ccccc3)nc21` are 0%, 5%, 34% and 10%.
`CCn1c(=O)c2[nH]c(Cc3ccco3)nc2n(Cc2ccccc2)c1=O`: the Activity came to 9% in assay [1], 34% in assay [2], 23% in [3] and 30% in assay [4].
In the same order, the values of `CCn1c(=O)c2[nH]c(-c3ccccc3)nc2n(CC[S+]([O-])CC)c1=O` (stereo not drawn) are 20%, 32%, 29% and 0%.
In the same order, the values of `CCSCCn1c(=O)n(CC)c(=O)c2[nH]c(-c3ccc(-c4ccccc4)cc3)nc21` are 4%, 22%, 7% and 17%.
With `Cn1c(=O)c2[nH]c(-c3cccs3)nc2n(CC2CCCCC2)c1=O`, in [5], the Ki is 219 nM. Moreover, the Activity in assay [1] came to 29%; in [2], 34%; in [4] it was 41%.
With `CCCn1c(=O)c2[nH]c(Cc3ccccc3)nc2n(CCOCC)c1=O`, the Activity in [1] is 13%; in assay [2], 5%; in assay [3] it was 22%; in assay [4], 2%.
Regarding `CCCn1c(=O)c2c(nc(-c3ccccc3)n2C)n(CC2CCCO2)c1=O` (stereo not drawn), in assay [6], the Ki was 631 nM. The Activity in [1] was found to be 25%; in assay [2] it was 41%; in assay [3], 38%.
With `CCCn1c(=O)c2[nH]c(Cc3ccccc3)nc2n(CCSCC)c1=O`, the Activity in assay [1] came to 8%; in [2], 12%; in assay [3], 33%; in [4], 1%.
Take `CCn1c(=O)c2[nH]c(Cc3ccco3)nc2n(Cc2cccs2)c1=O`: the Ki in assay [5] was 407 nM. The Activity was 19% in assay [1], 30% in assay [2] and 42% in assay [4].
Turning to `CCn1c(=O)c2[nH]c(Cc3c(F)cccc3F)nc2n(Cc2ccccc2)c1=O`, the Activity in assay [1] is 1%; in assay [2], 8%; in assay [3], 23%; in [4], 1%.
In the case of `O=c1c2[nH]c(Cc3cccs3)nc2n(CC2CCCCC2)c(=O)n1CC1CCCCC1`, the Activity in assay [1] worked out at 50%; in assay [2], 1%; in assay [3] it was 4%; in [4] it was 16%.
In the same order, the values of `CCn1c(=O)c2[nH]c(Cc3c(F)cccc3F)nc2n(Cc2cccs2)c1=O` are 21%, 52%, 28% and 38%.
